Experimental data taken from ChEMBL document CHEMBL3091460, “Synthesis of combretastatin A-4 O-alkyl derivatives and evaluation of their cytotoxic, antiangiogenic and antitelomerase activity” (Bioorg Med Chem, 2013).

Experiments:
HT-29 [1] = assay: Antiangiogenic activity in human HT-29 cells assessed as inhibition of VEGF production at < IC50 after 72 hrs by ELISA relative to control; values are per cent of control
HEK293 = assay: Cytotoxicity against HEK293 cells assessed as growth inhibition after 3 days by MTT assay; type: cell-based; conditions: Homo sapiens, HEK293, 72 h
In short: (§1)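 5 × 10³ cells per well (HT-29, MCF-7 or HEK-293) exposed for 3 days at 37 °C, 5% CO2, humidified. MTT (5 mg/ml in PBS) added for a further 4 h at 37 °C. Formazan dissolved in 0.04 N HCl/2-propanol and read at 550 nm. Run in triplicate. IC50 taken as the concentration giving 50% growth inhibition.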

MCF7 = assay: Cytotoxicity against human MCF7 cells assessed as growth inhibition after 3 days by MTT assay; type: functional, cell-based; conditions: MCF7, 72 h
In short: as §1

HT-29 [2] = assay: Cytotoxicity against human HT-29 cells assessed as growth inhibition after 3 days by MTT assay; type: functional, cell-based; conditions: HT-29, 72 h
In short: as §1

[3] = Selectivity ratio of IC50 for HEK293 cells to IC50 for human MCF7 cells; type: ADME, cell-based; conditions: HEK293 cells versus MCF7 cells, read-out: Ratio IC50
[4] = Selectivity ratio of IC50 for HEK293 cells to IC50 for human HT-29 cells; type: ADME, cell-based; conditions: HEK293 cells versus HT-29 cells, read-out: Ratio IC50
HT-29 [5] = assay: Inhibition of c-myc mRNA expression in human HT-29 cells after 48 hrs by RT-PCR analysis relative to control; type: functional
In short: (§2)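 HT-29 cells grown to 70–80% confluence and serum-starved 24 h, then treated in DMSO for 48 h. Total RNA extracted, converted to cDNA and PCR-amplified with gene-specific primers. PCR cycles were VEGF 94 °C 30 s/58 °C 1 min/72 °C 1 min 50 s; hTERT 94 °C 1 min/57 °C 1 min/72 °C 1 min 30 s; c-Myc as VEGF. Agarose gel bands quantified by densitometry and normalized to β-actin. DMSO control set to 100%. At least three measurements per case, mean ± SEM, one-sample t-test.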

HT-29 [6] = assay: Inhibition of TERT mRNA expression in human HT-29 cells after 48 hrs by RT-PCR analysis relative to control; type: functional
In short: as §2

HT-29 [7] = assay: Antiangiogenic activity in human HT-29 cells assessed as inhibition of VEGF mRNA expression at < IC50 after 48 hrs by RT-PCR analysis relative to control; values are per cent of control

SMILES | level, % of control (HT-29 [1]) [%] | IC50 (HEK293) [µM] | IC50 (MCF7) [µM] | IC50 (HT-29 [2]) [µM] | selectivity ratio [3] | selectivity ratio [4] | inhibition (INH) (HT-29 [5]) [%] | inhibition (INH) (HT-29 [6]) [%] | level, % of control (HT-29 [7]) [%]
COc1ccc(/C=C/CCCOc2cc(/C=C\c3cc(OC)c(OC)c(OC)c3)ccc2OC)cc1 | 50 | 88 | 16 | 47 | 5.5 | 1.9 |  |  | 
C=CCOc1cc(/C=C\c2cc(OC)c(OC)c(OC)c2)ccc1OC | 51 | 43.5 | 12 | 29 | 3.6 | 1.5 |  |  | 
C/C=C/COc1cc(/C=C\c2cc(OC)c(OC)c(OC)c2)ccc1OC | 44 | 135 | 5.4 | 161 | 25 | 0.8 | 92 | 96 | 69
COc1ccc(/C=C\c2cc(OC)c(OC)c(OC)c2)cc1OCc1ccccc1 | 79 | 15 | 59 | 39 | 0.3 | 0.4 |  |  | 
COc1ccc(COc2cc(/C=C\c3cc(OC)c(OC)c(OC)c3)ccc2OC)cc1 | 57 | 64 | 48 | 47 | 1.3 | 1.4 |  |  | 
COc1ccc(/C=C\c2cc(OC)c(OC)c(OC)c2)cc1OCc1ccc(Br)cc1 | 99 | 45 | 29 | 108 | 1.6 | 0.4 |  |  | 
COc1ccccc1/C=C/CCCOc1cc(/C=C\c2cc(OC)c(OC)c(OC)c2)ccc1OC | 52 | > 400 | 21 | 86 | > 19 | > 4.6 |  |  | 
COc1cccc(/C=C/CCCOc2cc(/C=C\c3cc(OC)c(OC)c(OC)c3)ccc2OC)c1 | 38 | 39 | 41 | 25 | 1 | 1.6 | 60 | 63 | 97
COCOc1ccccc1/C=C/CCCOc1cc(/C=C\c2cc(OC)c(OC)c(OC)c2)ccc1OC | 42 | 106 | 4.4 | 9.6 | 24.1 | 11 | 75 | 76 | 80
COCOc1cccc(/C=C/CCCOc2cc(/C=C\c3cc(OC)c(OC)c(OC)c3)ccc2OC)c1 | 51 | 30 | 8 | 59 | 3.7 | 0.5 | 72 | 79 | 90
COCOc1ccc(/C=C/CCCOc2cc(/C=C\c3cc(OC)c(OC)c(OC)c3)ccc2OC)cc1 | 51 | 25 | 42 | 7 | 0.6 | 3.6 | 58 | 60 | 66
COc1ccc(/C=C\c2cc(OC)c(OC)c(OC)c2)cc1OCCC/C=C/c1ccc(F)cc1 | 57 | 115 | 16 | 98 | 7.2 | 1.2 |  |  | 
COc1ccc(/C=C\c2cc(OC)c(OC)c(OC)c2)cc1OCCC/C=C/c1ccc(Cl)cc1 | 60 | 111 | 40 | 18 | 2.8 | 6.2 |  |  | 
COc1ccc(/C=C\c2cc(OC)c(OC)c(OC)c2)cc1OCCC/C=C/c1ccc(Br)cc1 | 48 | 55 | 37 | 11 | 1.5 | 5 | 35 | 39 | 73
COc1ccc(/C=C\c2cc(OC)c(OC)c(OC)c2)cc1O [COMBRETASTATIN A4] | 47 | 25 | 1 | 4.2 | 25 | 5.9 | 99 | 74 | 91
